Only some compounds are listed: those with a hit (about 2% of all), similar ones and a draw of the others.
PABP polyA inh – PABP poly(A) RNA binding inhibitors, primary screen, biochemical, fluorescence polarization, uHTS; inhibition, % at 35 µM; actives 1% (n = 290,000); AID 2014, 2009;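 also: calls also rest on retests at 20 µM and on dose response follow-up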
Target sequence (P11940 whole entry, looked up): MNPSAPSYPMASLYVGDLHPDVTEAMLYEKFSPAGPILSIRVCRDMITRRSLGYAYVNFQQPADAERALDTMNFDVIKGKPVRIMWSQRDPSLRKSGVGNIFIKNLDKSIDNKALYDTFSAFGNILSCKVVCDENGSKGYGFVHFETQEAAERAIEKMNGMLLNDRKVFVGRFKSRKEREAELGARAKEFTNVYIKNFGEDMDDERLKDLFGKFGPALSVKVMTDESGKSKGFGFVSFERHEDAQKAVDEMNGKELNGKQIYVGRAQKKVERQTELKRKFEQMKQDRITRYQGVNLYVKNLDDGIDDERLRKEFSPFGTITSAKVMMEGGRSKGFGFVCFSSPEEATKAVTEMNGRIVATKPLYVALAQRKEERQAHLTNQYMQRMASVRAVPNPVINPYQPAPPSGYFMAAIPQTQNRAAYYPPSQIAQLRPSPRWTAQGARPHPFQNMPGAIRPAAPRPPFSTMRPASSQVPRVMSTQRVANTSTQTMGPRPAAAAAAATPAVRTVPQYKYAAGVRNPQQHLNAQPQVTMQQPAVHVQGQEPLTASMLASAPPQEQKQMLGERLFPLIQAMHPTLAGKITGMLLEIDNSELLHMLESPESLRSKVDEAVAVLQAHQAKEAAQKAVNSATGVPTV
eIF4H FP inh – human eIF4H binding inhibitors, primary screen, translation initiation inhibitor project, biochemical, uHTS, fluorescence polarization; Eukaryotic translation initiation factor 4H (Homo sapiens), Q15056; eIF4H fluorescence polarization binding assay; inhibition, % at 35 µM; actives 0.94% (n = 290,000);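 also: calls also rest on retests at 20 µM and on dose response follow-up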
MLLE-PAM2 inh – inhibitors of PABP1 MLLE–PAM2 peptide binding, primary screen, biochemical, fluorescence polarization, FITC-PAM2, GST-MLLE; actives 0.36% (n = 360,000); inhibition, % at 20 µM; in the data active = inhibition above about 35%, passing the limit was not always enough;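 also: plate controls were DMSO wells with GST-MLLE for no effect and wells lacking GST-MLLE protein for full effect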
HCV NS3 hel inh – inhibitors of HCV NS3 helicase, primary screen, biochemical, Cy5 molecular beacon fluorescence; NS3 helicase DNA unwinding; inhibition, % at 10.9 µM; actives 0.56% (n = 290,000); AID 1800, 2009;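 active = inhibition above the mean of all tested compounds plus 3 SD, set per campaign, cut at about 35% in these data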;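 also: 0% = DMSO wells and 100% = thioflavine S control wells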
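System: HCV NS3 helicase fragment; control set: DMSO and thioflavine S; technique: Cy5 fluorescence at 0 and 60 min, beacon hairpin quenching; reagent: beacon DNA duplex substrate plus ATP; replicates: singlicate; schedule: 1 h reaction at 25 °C, ATP-initiated; medium: MOPS buffer pH 6.5 with MgCl2, DTT, Tween20, BSA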
DNA FID counter – compounds displacing fluorescent DNA intercalator, primary screen, artefact control for HCV NS3 helicase inhibitor project, biochemical, FID fluorescence; DNA fluorescent intercalator displacement; inhibition, % at 7.9 µM; actives 0.17% (n = 290,000); AID 1845, 2009; in the data active = inhibition above about 37%;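 also: 0% = vehicle and 100% = reference compound; higher means more ethidium bromide displaced from hairpin DNA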
core dimer inh – inhibitors of HCV core protein dimerization, primary screen, biochemical, TR-FRET, high-throughput; TR-FRET GST/Flag-core106 dimerization, 1536-well; inhibition, % at 5 µM; actives 0.33% (n = 300,000); AID 1899, 2009;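 active = inhibition above the mean of all tested compounds plus 3 SD, set per screening campaign, cut at about 45% in these data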
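Assay system: GST-tagged and Flag-tagged HCV core protein residues 1-106 / Times: compound-protein-antibody incubation 4 h at 22.5 °C / Signal: time-resolved FRET, ex 340 nm, em 617 and 671 nm / Evaluation: % inhibition based on acceptor/donor emission ratio / Benchmarks: wells lacking GST-core106 and wells with excess unlabelled core106 / Repeats: singlicate, one well per compound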
Active calls of the source: *. Unless noted, no rule for the calls is given here.

Results for Cc1ccccc1NS(=O)(=O)c1ccc(C(=O)NCC(C)(C)N2CCOCC2)cc1 ?
MLLE-PAM2 inh: -1.1; core dimer inh: -2.5

Results for NC(N)=NS(=O)(=O)c1ccc(NC(=S)NC(=O)/C=C/c2ccco2)cc1 ?
PABP polyA inh: active; eIF4H FP inh: 88.1; MLLE-PAM2 inh: 1.8; HCV NS3 hel inh: 11.8; DNA FID counter: -1.7; core dimer inh: 4.0

What do the screens show for `COC(=O)c1cc(COc2ccc3c(c2)oc(=O)c2ccccc23)c(C)o1`?
PABP polyA inh: 4.8; eIF4H FP inh: 8.9; MLLE-PAM2 inh: 5.2; HCV NS3 hel inh: 1.8; DNA FID counter: -2.0; core dimer inh: 51.3*

Results for C[C@@H]1O[C@@H](OC[C@H]2O[C@@H](Oc3c(-c4ccc(O)c(O)c4)oc4cc(O)cc(O)c4c3=O)[C@H](O)[C@@H](O)[C@@H]2O)[C@H](O)[C@H](O)[C@H]1O ?
PABP polyA inh: 18.6*; eIF4H FP inh: 60.9*; MLLE-PAM2 inh: -6.7; HCV NS3 hel inh: -3.2; DNA FID counter: -3.1; core dimer inh: -9.2

Results for C[C@H](NC(=O)C1CCN(S(=O)(=O)c2ccccc2)CC1)C(=O)NCc1cccnc1 ?
MLLE-PAM2 inh: 13.3

What do the screens show for `O=C(c1ccc(CNS(=O)(=O)c2ccc(F)cc2)cc1)N1CCCCCC1`?
MLLE-PAM2 inh: 20.4

Results for O=c1[nH]c2cc(Cl)ccc2n1-c1ccccc1 ?
PABP polyA inh: -0.2; eIF4H FP inh: 11.5; MLLE-PAM2 inh: -3.4; HCV NS3 hel inh: -1.4; DNA FID counter: -5.0; core dimer inh: -0.7

Results for CCOC(=O)c1c(/N=C/N(C)C)sc(/C=N/Nc2ccccc2)c1-c1ccccc1 ?
PABP polyA inh: 1.5; eIF4H FP inh: -4.9; MLLE-PAM2 inh: -53.0; HCV NS3 hel inh: 14.6; DNA FID counter: -12.3; core dimer inh: 2.5

Results for COC(=O)c1cc(NC(=O)c2ccccc2)c(=O)oc1C ?
PABP polyA inh: -3.3; eIF4H FP inh: 3.4; MLLE-PAM2 inh: 4.9; HCV NS3 hel inh: 16.0; DNA FID counter: -2.3; core dimer inh: 0.8

Results for C[C@]12C[C@H](O)[C@H]3[C@@H](CCC4=CC(=O)CC[C@@]43C)[C@@H]1CC[C@@H]2C(=O)CO ?
PABP polyA inh: 118.4; eIF4H FP inh: 5.2*; MLLE-PAM2 inh: 0.7; HCV NS3 hel inh: 2.4; DNA FID counter: -14.1; core dimer inh: 1.4

Results for CCOc1cc(/C=N/n2cnnc2)ccc1OCC(=O)Nc1ccccc1OC ?
PABP polyA inh: -5.7; eIF4H FP inh: -9.5; MLLE-PAM2 inh: -0.6; HCV NS3 hel inh: 6.8; DNA FID counter: -3.0; core dimer inh: -1.3

Results for CC1Sc2ccc(S(=O)(=O)CCC(=O)N3CCCC3)cc2NC1=O (centres undefined) ?
PABP polyA inh: 5.1; eIF4H FP inh: -16.3; MLLE-PAM2 inh: 9.5; HCV NS3 hel inh: 15.9; DNA FID counter: -8.0; core dimer inh: -6.6

How did Cc1ccc(C(=O)NCC(=O)OCC(=O)Nc2ccc3[nH]c(=O)[nH]c3c2)cc1 do in these assays?
MLLE-PAM2 inh: 3.5; core dimer inh: -0.5

What do the screens show for `OC[C@@H]1CN(Cc2ccco2)C[C@H](n2cnc3c(NC4CC4)ncnc32)O1`?
MLLE-PAM2 inh: 3.1

Results for CC12CC3CC(C)(C1)CC(C(=O)NNC(=O)c1ccncc1)(C3)C2 ?
PABP polyA inh: 1.2; eIF4H FP inh: -2.9; MLLE-PAM2 inh: 2.7; HCV NS3 hel inh: -3.2; DNA FID counter: -17.1; core dimer inh: -5.3

How did Cc1ccc2cc(CN(CCN3CCOCC3)Cc3nnnn3Cc3ccco3)c(=O)[nH]c2c1C do in these assays?
PABP polyA inh: 71.8*; eIF4H FP inh: 85.8*; MLLE-PAM2 inh: -17.4; HCV NS3 hel inh: 24.5; DNA FID counter: -14.4

How did CC1CCc2nc(N)c(C#N)c(-c3cccn3C)c2C1 (centres undefined) do in these assays?
PABP polyA inh: 110.9*; eIF4H FP inh: 97.1*; MLLE-PAM2 inh: -26.8; HCV NS3 hel inh: 3.1; DNA FID counter: -10.8; core dimer inh: -0.3

How did CN(C(=O)c1ccc(F)cc1)c1ccc(OCC(=O)Nc2ccccc2C(=O)O)cc1 do in these assays?
MLLE-PAM2 inh: -17.6

How did O=C1N=c2ccccc2=C1c1sc(Nc2cccc(O)c2)nc1O do in these assays?
PABP polyA inh: 20.2*; eIF4H FP inh: 59.0*; MLLE-PAM2 inh: -17.5; HCV NS3 hel inh: -11.1; DNA FID counter: 39.3*; core dimer inh: -7.6

What do the screens show for `Cc1c(Br)cc(C(=O)NCc2ccco2)c(C)c1C`?
PABP polyA inh: 12.5; eIF4H FP inh: 23.7; MLLE-PAM2 inh: 3.3; HCV NS3 hel inh: 17.6; DNA FID counter: -11.5; core dimer inh: 48.5*

What do the screens show for `CCCN1CCCc2cc(CN)ccc21`?
PABP polyA inh: 92.0*; eIF4H FP inh: 58.1*; MLLE-PAM2 inh: 45.1*; HCV NS3 hel inh: 0.0; DNA FID counter: 9.7; core dimer inh: -6.8

Results for COc1ccc(C(=O)Nc2ccc3c(c2)C(=O)N(C)C3=O)cc1OC ?
PABP polyA inh: -8.6; eIF4H FP inh: -3.7; MLLE-PAM2 inh: -3.2; HCV NS3 hel inh: -1.9; DNA FID counter: -3.1; core dimer inh: -12.2

How did COc1ccc(NC2CCCN(C(=O)CSc3ccncc3)C2)cc1 (centres undefined) do in these assays?
PABP polyA inh: -6.7; eIF4H FP inh: -9.9; MLLE-PAM2 inh: 2.3; HCV NS3 hel inh: 7.0; DNA FID counter: -5.0; core dimer inh: -23.3

What do the screens show for `CCOC(=O)c1c(NC(=O)CN(C)C2CCN(C)CC2)sc(C(=O)Nc2ccccc2)c1C`?
PABP polyA inh: -3.6; eIF4H FP inh: 14.5; MLLE-PAM2 inh: -6.1; HCV NS3 hel inh: -78.0; DNA FID counter: 37.0*; core dimer inh: 1.2

Results for COc1ccc(CNC(=O)COC(=O)c2cc(-c3ccco3)nc3ccccc23)cc1 ?
PABP polyA inh: 43.9; eIF4H FP inh: 89.7*; HCV NS3 hel inh: 17.3; DNA FID counter: -20.0

Results for O=C(O)CSCC(=O)N(Cc1ccccc1)c1nc(-c2ccccc2)c(-c2ccccc2)s1 ?
PABP polyA inh: 10.9; eIF4H FP inh: 74.1*; MLLE-PAM2 inh: -1.2; HCV NS3 hel inh: -11.6; DNA FID counter: 7.2; core dimer inh: 19.4

How did Cc1nc2ccc(NC(=O)c3ccc(Cl)c(NC(=O)c4cccs4)c3)cc2s1 do in these assays?
PABP polyA inh: -4.8; eIF4H FP inh: -9.1; MLLE-PAM2 inh: -8.4; HCV NS3 hel inh: -4.7; DNA FID counter: -12.1; core dimer inh: 48.4*

How did Cc1ccc(-n2ncc(C#N)c2/N=C/N2CCN(C)CC2)cc1 do in these assays?
PABP polyA inh: -2.1; eIF4H FP inh: 0.2; MLLE-PAM2 inh: -9.3; HCV NS3 hel inh: -0.6; DNA FID counter: 3.3; core dimer inh: -6.8

Results for O=C(NC(=S)Nc1ccc(Cl)c(C(=O)O)c1)c1ccco1 ?
PABP polyA inh: 3.5; eIF4H FP inh: -4.3; MLLE-PAM2 inh: 37.6; HCV NS3 hel inh: -1.8; DNA FID counter: -1.1; core dimer inh: 10.0

How did CCOC(=O)N1CC=C2C(C#N)=C(N)C(C#N)(C#N)[C@H](c3cccs3)C2C1 (some centres undefined) do in these assays?
PABP polyA inh: 4.0; eIF4H FP inh: inconclusive; MLLE-PAM2 inh: 16.8; HCV NS3 hel inh: 1.7; DNA FID counter: -6.7; core dimer inh: 9.2
